This note sets out measurements from ChEMBL document CHEMBL4513216, “Probing the Open Global Health Chemical Diversity Library for Multistage-Active Starting Points for Next-Generation Antimalarials” (ACS Infect Dis, 2020).

The structures appear in SMILES notation.

The series can be described thus: Toxicity liver stage against HepG2, at 10uM. The series is classed as cell-based. The arrangement: test concentration 10 uM, cell line HepG2-A16-CD81EGFP. The note with it: human, HepG2-A16-CD81EGFP cells; read-out: INHIBITION
The method in brief:
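Uninfected HepG2-A16-CD81EGFP cells, 3 × 10^3 per well, 1536-well, plated on prespotted compound at 10 μM final, parasite-free screening media added to match infected plates; puromycin 10 μM positive, DMSO 0.5% negative; run in parallel with 48 h PbLuc assay at 37 °C, 5% CO2; viability by CellTiter-Glo luminescence, normalized to controls.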
As to `CCC1(CC)Cc2ccccc2-c2nc(CN(C)C)nc(O)c21`, the cytotoxicity at 10 µM is -8.95%.

For the compound `CCOC(=O)C1CC2(CCCCC2)N2CCC(=O)N12` (stereo not given), the cytotoxicity at 10 µM is 2.63%.

For `C[C@@H](CO)NC(=O)c1ccc2nc(NS(C)(=O)=O)sc2c1`, the cytotoxicity at 10 µM is 6.84%.

Consider `CCOCC(=O)NCC(Cc1cccc(F)c1)N1CCCCC1=O` (stereo not given), for which the cytotoxicity at 10 µM is -1.89%.

For `CNC(=O)CN1CCC(c2nn(C)c(=O)n2-c2ccccc2)CC1`, the cytotoxicity at 10 µM is -14%.

`COC(=O)c1sccc1S(=O)(=O)N1CCC(Oc2cnccn2)CC1`: the cytotoxicity at 10 µM was 9.32%.

As to `COC[C@@H]1CCC[C@]12CN(S(=O)(=O)c1cccs1)CCO2`, the cytotoxicity at 10 µM is -5.73%.

For the compound `O=C(Cc1ccccc1)N1CC[C@@H]2CNS(=O)(=O)[C@@H]2CC1`, the cytotoxicity at 10 µM is -9.88%.

Regarding `Cn1cccc1C(=O)N1CC[C@H]2[C@@H]1CCC(=O)N2CC1CC1`, the cytotoxicity at 10 µM is -11.1%.

In the case of `NC(=O)c1ccc2c(c1)nc1n2CCN(Cc2cccnc2)C1`, the cytotoxicity at 10 µM was found to be 10.3%.

With `O=C(O)c1ccc2ccc(N3CCN(CC4CC4)CC3)n2c1`, the cytotoxicity at 10 µM was determined as 7.25%.

`CNc1cc(C)nc(C2COCCN2Cc2csc(C)n2)n1` (stereo not given): the cytotoxicity at 10 µM worked out at 1.45%.

`CC(C)Cn1nc(-c2ccc(C(=O)O)cc2)cc1-c1ccc(F)cc1`: the cytotoxicity at 10 µM turned out to be 8.88%.

On to `COc1ccc(S(=O)(=O)N2CCC[C@@H]3CN(C(=O)C4CC4)C[C@@H]32)cc1`, for which the cytotoxicity at 10 µM was 14.7%.

For the compound `COCC(=O)N1CCC(c2cccc(Cc3ccc(F)cc3)n2)CC1`, the cytotoxicity at 10 µM stood at 10.3%.

In the case of `COc1ccccc1Cc1nnc(SCCS(C)(=O)=O)o1`, the cytotoxicity at 10 µM amounted to 5.89%.

As for `COc1cccc2c1CCCCN2C(=O)c1oc(C)nc1C`, the cytotoxicity at 10 µM was found to be 3.3%.

Regarding `c1cnnc(N2CCCC(NCc3cccc4c3OCO4)C2)c1` (stereo not given), the cytotoxicity at 10 µM stood at 2.97%.

As to `CNS(=O)(=O)c1ccc(CNC(=O)C2CCCO2)cc1` (stereo not given), the cytotoxicity at 10 µM worked out at 2.45%.

For `Cn1cc(C2CN(C(=O)Cc3coc(-c4ccccc4)n3)CCO2)cn1` (stereo not given), the cytotoxicity at 10 µM was -12.4%.

For `O=C(c1cccnc1O)N1CCN(Cc2ccccc2F)CC1`, the cytotoxicity at 10 µM was 5.57%.

For `O=C(Nc1cccc(CN2CCOC2=O)c1)N1CCCC1`, the cytotoxicity at 10 µM was -3.54%.

In the case of `CCCC1CCCN(C(=O)Nc2ccc(F)c(C(N)=O)c2)CC1` (stereo not given), the cytotoxicity at 10 µM is -2.27%.

For the compound `CSCCC(=O)N1CCCC1c1nnc2n1CCCCC2` (stereo not given), the cytotoxicity at 10 µM is -5.79%.

Take `CCc1nnc2n1CCN(C(=O)c1cnn(C)c1C1CC1)C2`: the cytotoxicity at 10 µM was -6.93%.

For the compound `CC(Cn1cccn1)C(=O)N1CCC(Nc2cccnn2)CC1` (stereo not given), the cytotoxicity at 10 µM was -9.28%.

For `CCc1[nH]n(C)c(=N)c1-c1ccc2c(c1)OCO2`, the cytotoxicity at 10 µM is -45.1%.

`Cc1ccc2cc(C(=O)N3CCS(=O)(=O)CC3)[nH]c2c1`: the cytotoxicity at 10 µM is -56.3%.

In the case of `Cc1nc(CN(CCS(C)(=O)=O)C(C)C)cs1`, the cytotoxicity at 10 µM was -44.2%.

In the case of `O=C(CN1CCN(CCO)CC1)NCc1ccc(Cl)s1`, the cytotoxicity at 10 µM worked out at 9.3%.

`Cc1ccc(CNC(=O)CN(C)CC2CCN(CCO)CC2)s1`: the cytotoxicity at 10 µM is 9.83%.

On to `COCCOC1CCN(C(=O)NCc2cc(C)oc2C)CC1`, for which the cytotoxicity at 10 µM was -4.23%.

Consider `Cc1c(C(=O)NS(=O)(=O)c2ccsc2)cnn1CC(C)C`, for which the cytotoxicity at 10 µM worked out at 11.6%.

For `O=C(CC1CC1)N[C@@H]1CN(C(=O)c2cccs2)C[C@@H]2CCCO[C@@H]21`, the cytotoxicity at 10 µM is -113%.

Take `CC(C)N1C(=O)C[C@H]2[C@@H]1CCN2C(=O)c1ccco1`: the cytotoxicity at 10 µM was -99%.

`CCS(=O)(=O)NCC1Cn2nnc(-c3ccccc3)c2CO1` (stereo not given): the cytotoxicity at 10 µM is -75.4%.

For `Cc1ccc2c(n1)N(CCN(C)C)CCN(C(=O)c1ccco1)C2`, the cytotoxicity at 10 µM was -65.8%.

With `CCOCC1CN(C(=O)Cc2ccccn2)Cc2cnn(CC)c21` (stereo not given), the cytotoxicity at 10 µM is -68.9%.

For the compound `O=C1CCc2cc(NC(=O)N3CCCN(Cc4cccs4)CC3)ccc21`, the cytotoxicity at 10 µM is -11.1%.

On to `CN1CCC(N2CCC(CN(Cc3ccncc3)C3CCC3)CC2)CC1`, for which the cytotoxicity at 10 µM was -7.19%.

For `Cc1nc2cc(CNC(=O)C3CC(=O)N(C4CCCC4)C3)ccc2n1C` (stereo not given), the cytotoxicity at 10 µM was -2.37%.

Regarding `CCCc1nnc(NC(C)c2ccc3c(c2)OCCO3)o1` (stereo not given), the cytotoxicity at 10 µM amounted to 0.965%.

Consider `COc1cccc2c1OCC(NCc1cnn(-c3ccccc3F)c1)C2` (stereo not given), for which the cytotoxicity at 10 µM came out at 1.68%.

In the case of `Cc1ccc(N2CCN(C3CCc4ccccc4C3)CC2)nn1` (stereo not given), the cytotoxicity at 10 µM was -0.75%.

As for `CC(C)NS(=O)(=O)c1cc(C(=O)O)cc(-c2ccccc2C#N)c1`, the cytotoxicity at 10 µM was -3.73%.

With `Cc1ccccc1C(C(=O)N(C)CCc1cn[nH]c1)N(C)C` (stereo not given), the cytotoxicity at 10 µM was -5.86%.

As for `Cc1nc(CN2CCC3(CCCO3)CC2)c2ccccn12`, the cytotoxicity at 10 µM is 2.07%.

In the case of `CCSc1ccc(C(=O)N2CC[C@](O)(CC)[C@H](O)C2)s1`, the cytotoxicity at 10 µM is -7.17%.

For `CN(C)c1nc2c(c(=O)[nH]1)Cc1ccccc1OC2`, the cytotoxicity at 10 µM is -104%.

Take `CCOc1ccc2[nH]c(=O)c(CN(C)CCc3cn[nH]c3)cc2c1`: the cytotoxicity at 10 µM is 25.9%.

Turning to `Cc1ccccc1SC1CCN(C(=O)CCCS(N)(=O)=O)CC1`, the cytotoxicity at 10 µM was -7.76%.

`CCCN1CCN(C(=O)c2cc[nH]n2)[C@H]2CS(=O)(=O)C[C@H]21`: the cytotoxicity at 10 µM was 2.29%.

For `Cn1cc(C2=CCN(CCCOc3ccc(C(N)=O)cc3)CC2)cn1`, the cytotoxicity at 10 µM stood at 6.39%.

`CC(C)c1cc(N2CCC(N(C)C)C2)n2nccc2n1` (stereo not given): the cytotoxicity at 10 µM was -0.869%.

On to `Cn1c(=O)oc2ccc(NC(=O)N3CCOCC3)cc21`, for which the cytotoxicity at 10 µM is -5.09%.

Consider `O=C(Nc1ccc(-n2cccn2)cc1)N1CCOCC(O)C1` (stereo not given), for which the cytotoxicity at 10 µM was -46.8%.

`CC(C)(C)c1cn(C2CCN(C(=O)c3cncnc3)CC2)nn1`: the cytotoxicity at 10 µM worked out at 13%.

For the compound `CCCC(=O)NCC1CCCN(Cc2cc(C)c(C)o2)C1` (stereo not given), the cytotoxicity at 10 µM is 8.82%.

As for `Cc1nc[nH]c1CNC1CC(=O)N(CCc2cccc(Cl)c2)C1` (stereo not given), the cytotoxicity at 10 µM was -135%.

In the case of `COc1cccc(-c2cccc(N3CCC(N[C@@H]4CCOC4)CC3)c2)c1`, the cytotoxicity at 10 µM is -12.7%.

Consider `COc1ccc(OCc2nc(C(=O)N3CCCNC(=O)C3)co2)cc1`, for which the cytotoxicity at 10 µM is -45.1%.

Regarding `CN1CCCC1CCn1ccnc1-c1nc2ccccc2[nH]1` (stereo not given), the cytotoxicity at 10 µM amounted to 5.47%.

On to `COc1cccc(-c2n[nH]c3c2CN(C(=O)c2cccc(=O)[nH]2)CC3)c1`, for which the cytotoxicity at 10 µM is -5.66%.

For `CCN1CCCC1CN(Cc1ccoc1)CC1CCN(CCOC)CC1` (stereo not given), the cytotoxicity at 10 µM is -2.64%.

For `Cc1ncc(CN2CCC(n3cc(-c4ccc(F)cc4)nn3)CC2)cn1`, the cytotoxicity at 10 µM worked out at 5.48%.

As for `CN1CC2(CCN(Cc3ncc[nH]3)CC2)CC1=O`, the cytotoxicity at 10 µM is -1.52%.

Take `Cc1cc(-c2n[nH]c3c2CN(S(=O)(=O)c2ccsc2)CC3)c(C)o1`: the cytotoxicity at 10 µM was -15.8%.

On to `CCCN(CCOC)c1nc(C)nc2sccc12`, for which the cytotoxicity at 10 µM was -134%.

Regarding `CC(C)c1nc(C2CCCN2Cc2ccncc2Cl)no1` (stereo not given), the cytotoxicity at 10 µM was -2.83%.

Turning to `Cc1[nH]ncc1C(=O)N1CCCN(Cc2nccn2C(C)C)CC1`, the cytotoxicity at 10 µM is -6.33%.

`COc1cccc2cc(CNC(=O)N3CCC(N4CCCC4)C3)oc12` (stereo not given): the cytotoxicity at 10 µM is -2.69%.

`CN(C(=O)Cc1cccs1)C1CCN(c2ccccn2)CC1`: the cytotoxicity at 10 µM is -3.54%.

Regarding `CC(Oc1ccccc1)C(=O)N1CCCN(Cc2nccn2C)CC1` (stereo not given), the cytotoxicity at 10 µM was 0.471%.

Turning to `Cn1ncc2c(=O)[nH]c(CN(Cc3ccco3)C3CCCC3)nc21`, the cytotoxicity at 10 µM came out at 20.8%.

As for `CC(C)N(C)S(=O)(=O)N(C)Cc1ccc2c(c1)OCO2`, the cytotoxicity at 10 µM is -0.0868%.

As to `Cc1cc(CN(C)C2CCCN(Cc3noc(C4CC4)n3)C2)no1` (stereo not given), the cytotoxicity at 10 µM was -10.8%.

As to `CCc1c(C(=O)N2CCN(CC(N)=O)CC2)cnn1C(C)(C)C`, the cytotoxicity at 10 µM was -1.77%.

On to `Cn1cnc2c1CCN(Cc1nc(COc3ccc(F)cc3)no1)C2`, for which the cytotoxicity at 10 µM was -7.22%.

As to `COc1ccc(-c2noc(CNC(C)Cn3cccn3)n2)c(OC)c1` (stereo not given), the cytotoxicity at 10 µM was -0.144%.

`O=C(c1ccc[nH]1)N1CCCC(c2cc(C(F)(F)F)[nH]n2)C1` (stereo not given): the cytotoxicity at 10 µM came out at 2.04%.

Turning to `Cc1csc(CNC(=O)N(C)Cc2cnn(C)c2)n1`, the cytotoxicity at 10 µM is -1.57%.

With `Cc1nc(C)n(CC2CN(CCOc3ccccc3F)CCO2)n1` (stereo not given), the cytotoxicity at 10 µM is -1.44%.

`CC(C)C(NC(=O)Cn1ccc(=O)n(C)c1=O)c1ccc(F)cc1` (stereo not given): the cytotoxicity at 10 µM is -9.9%.

For `Clc1ccc(OCCCN2CCN(c3cnccn3)CC2)cc1`, the cytotoxicity at 10 µM was -8.11%.

Consider `CCc1nc(CN2CCCN(C(=O)COCC3CC3)CC2)cs1`, for which the cytotoxicity at 10 µM is -5.2%.

For the compound `Cc1noc([C@@H]2C[C@H]3OCC[C@H]3N(Cc3sccc3C)C2)n1`, the cytotoxicity at 10 µM is -69.1%.

`CCS(=O)(=O)NC[C@]12COC[C@H]1CN(Cc1ccsc1)C2`: the cytotoxicity at 10 µM worked out at 6.37%.

Take `CCOc1ncnc2c1CCN(C(=O)c1ccncc1F)CC2`: the cytotoxicity at 10 µM was -76.6%.

`Cc1ccc(N2CCC3(CCCN3Cc3ccn(C)n3)CC2)nn1`: the cytotoxicity at 10 µM is 11.6%.

As to `CNC(=O)COC1COC2(CCN(c3ccc(C)nn3)CC2)C1` (stereo not given), the cytotoxicity at 10 µM was -0.419%.

Turning to `Cc1cncc(C(=O)N2CC[C@@]3(C[C@H](NS(C)(=O)=O)CCO3)C2)c1`, the cytotoxicity at 10 µM was -73.6%.

Turning to `COCCN1CCC2(CC1)CC(NCc1cncn1C)c1ccccc12` (stereo not given), the cytotoxicity at 10 µM is -8.13%.

Turning to `c1coc(CN2CC[C@H]3O[C@@H](COCC4CC4)CC[C@H]32)c1`, the cytotoxicity at 10 µM is -137%.

In the case of `CCS(=O)(=O)NC[C@]12COC[C@H]1CN(Cc1ccncc1)C2`, the cytotoxicity at 10 µM was 6.01%.

With `Cc1c(C2N3CC4(C(C)C)CN2CC(C(C)C)(C3)C4=O)[nH]c(=O)[nH]c1=O` (stereo not given), the cytotoxicity at 10 µM amounted to 8.71%.
